Assay results taken from ChEMBL document CHEMBL3045676, “Anti-tobacco mosaic virus (TMV) Quassinoids from Brucea javanica (L.) Merr” (J Agric Food Chem, 2010).
Calls of active or inactive are those of the source. The rule behind the calls is not given here.

Tests used:
Tobacco mosaic virus [1] = assay: (§1) In vivo antiviral activity against Tobacco mosaic virus strain U1 (TMV) infected left side of Nicotiana glutinosa leaves assessed as decrease in local lesion numbers at 1.25 uM co-incubated with virus for 30 min before inoculation onto leaves measured at 3-4 days after viral challenge by half-leaf method; type: functional
How it was run: (§2)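 Half-leaf test on N. glutinosa at the 5-6-leaf stage. Compound was dissolved in DMSO, diluted in water and mixed with TMV (32 μg/mL in 0.01 M PBS) for 30 min, then rubbed onto the left half-leaf; the right half received virus plus DMSO. Local lesions were counted after 3-4 days, with three repetitions. Inhibition % = (C−T)/C×100 using mean lesion counts. IC50 was taken from a 1.25-20 μM series.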

Tobacco mosaic virus [2] = assay: as §1, with “10” for “1.25”; type: functional; how it was run: as §2
Tobacco mosaic virus [3] = assay: as §1, with “2.5” for “1.25”; type: functional; how it was run: as §2
Tobacco mosaic virus [4] = assay: In vivo antiviral activity against Tobacco mosaic virus strain U1 (TMV) infected left side of Nicotiana glutinosa leaves assessed as decrease in local lesion numbers co-incubated with virus for 30 min before inoculation onto leaves measured at 3-4 days after viral challenge by half-leaf method; type: functional, organism-based; how it was run: as §2
Tobacco mosaic virus [5] = assay: as §1, with “5” for “1.25”; type: functional; how it was run: as §2
Tobacco mosaic virus [6] = assay: as §1, with “20” for “1.25”; type: functional; how it was run: as §2
Tobacco mosaic virus [7] = assay: Antiviral activity against Tobacco mosaic virus strain U1 (TMV) infected Nicotiana glutinosa leaves assessed as protective effect by decrease in local lesion number at 20 uM treated 6 hr prior to viral inoculation measured at 3-4 days after viral challenge; type: functional
How it was run: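 N. glutinosa plants pretreated with compound solutions (DMSO diluted in distilled water) or DMSO solution for 6 h, then inoculated with TMV and kept in an insect-free greenhouse 3-4 days until local lesions were visible; inhibition rate calculated from local lesion counts.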

Tobacco mosaic virus [8] = assay: Antiviral activity against Tobacco mosaic virus strain U1 (TMV) infected Nicotiana tabacum cv. K326 leaves assessed as decrease in Tobacco mosaic virus coat protein level at 20 uM at 25 degC treated at 6 hr after viral inoculation measured after 48 hr by leaf disk method/western blot analysis; type: functional, organism-based
How it was run: (§3)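 N. tabacum cv. K326 leaves (5-6-leaf stage) mechanically inoculated with TMV (32 μg/mL in 0.01 M PBS). After 6 h, 1 cm disks without major veins were cut and floated on compound solution, with DMSO negative control and ningnanmycin positive control, at 25 °C for 48 h. Coat protein was then detected by SDS-PAGE and Western blot with polyclonal anti-TMV antibody and AP-conjugated anti-rabbit IgG using NBT/BCIP; samples run in duplicate.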

Tobacco mosaic virus [9] = assay: Ratio of ningnamycin IC50 to compound IC50 for Tobacco mosaic virus strain U1 (TMV) infected left side of Nicotiana glutinosa leaves by half-leaf method; type: functional
How it was run: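 Ratio of IC50 values from the half-leaf N. glutinosa lesion assay, with ningnanmycin as the reference compound. Virus (32 μg/mL) was premixed with compound for 30 min before inoculation, and lesions were counted after 3-4 days.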

Tobacco mosaic virus [10] = assay: Antiviral activity against Tobacco mosaic virus strain U1 (TMV) infected Nicotiana tabacum cv. K326 leaves assessed as decrease in Tobacco mosaic virus coat protein level at 25 degC treated at 6 hr after viral inoculation measured after 48 hr by leaf disk method/western blot analysis; type: functional, organism-based; how it was run: as §3

| Structure (SMILES) | inhibition in vivo at 1.25 µM (Tobacco mosaic virus [1]) [%] | inhibition in vivo at 10 µM (Tobacco mosaic virus [2]) [%] | inhibition in vivo at 2.5 µM (Tobacco mosaic virus [3]) [%] | IC50 (Tobacco mosaic virus [4]) [µM] | inhibition in vivo at 5 µM (Tobacco mosaic virus [5]) [%] | inhibition in vivo at 20 µM (Tobacco mosaic virus [6]) [%] | inhibition at 20 µM (Tobacco mosaic virus [7]) [%] | inhibition (Tobacco mosaic virus [8]) | Ratio IC50 (Tobacco mosaic virus [9]) | inhibition (Tobacco mosaic virus [10]) |
| --- | --- | --- | --- | --- | --- | --- | --- | --- | --- | --- |
| COC(=O)[C@]12OC[C@]34[C@H]([C@@H](O)[C@@H]1O)[C@@]1(C)CC(=O)C(O[C@@H]5O[C@H](CO)[C@@H](O)[C@H](O)[C@H]5O)=C(C)[C@@H]1C[C@H]3OC(=O)[C@H](OC(=O)/C=C(\C)C(C)(C)O)[C@@H]24 [Yadanzioside L] | 20 | 64.3 | 35 | 4.86 | 53.3 | 73.8 | 54.4 | Active |  |  |
| COC(=O)[C@@]12OC[C@]34[C@H]([C@@H](O)[C@@H]1O)[C@@]1(C)C=C(O[C@@H]5O[C@H](CO)[C@@H](O)[C@H](O)[C@H]5O)C(=O)[C@@H](C)[C@@H]1C[C@H]3OC(=O)[C@H](OC(=O)C=C(C)C)[C@@H]24 [BRUCEOSIDE A] |  |  |  |  |  | 24.1 |  | Active |  |  |
| COC(=O)[C@]12OC[C@]34[C@H]([C@@H](O)[C@@H]1O)[C@@]1(C)CC(=O)[C@H](O)[C@@H](C)[C@@H]1C[C@H]3OC(=O)[C@H](OC(=O)C=C(C)C)[C@@H]24 [JAVANICOLIDES E] |  |  |  |  |  | 52 |  |  |  |  |
| COC1=C[C@@H](C)[C@@H]2C[C@H]3OC(=O)C[C@H]4[C@@H](C)[C@H](OC)[C@@H](O)[C@H]([C@@]2(C)C1=O)[C@@]34C |  |  |  |  |  |  |  | inactive |  |  |
| CC1=CC(=O)[C@@H](O)[C@]2(C)[C@H]3[C@@H](O)[C@H](O)[C@]4(CO)OC[C@@]35[C@@H](C[C@@H]12)OC(=O)[C@H](O)[C@]54O [YADANZIOLIDE A] | 22.4 | 58.7 | 39.2 | 5.5 | 46.1 | 75 |  | Active |  |  |
| CC1=C[C@H](O[C@@H]2O[C@H](CO)[C@@H](O)[C@H](O)[C@H]2O)[C@@H](O)[C@]2(C)[C@H]3[C@@H](O)[C@H](O)[C@]4(C)OC[C@@]35[C@@H](C[C@@H]12)OC(=O)[C@H](O)[C@]54O [YADANZIGAN] |  |  |  |  |  | 30.6 |  | Active |  |  |
| COC(=O)[C@]12OC[C@@]34[C@@H](CC5=C(C)C(=O)C(O)=C[C@]5(C)[C@H]3[C@@H](O)[C@@H]1O)OC(=O)[C@H](OC(C)=O)[C@@H]24 [DEDYDROBRUCEINE B] |  |  |  |  |  | 59.1 |  | Active |  |  |
| CNCC(=O)N[C@@H](CO)C(=O)N[C@H]1[C@H](O)[C@@H](O)[C@H](n2ccc(N)nc2=O)O[C@@H]1C(N)=O [NINGNANMYCIN] | 28 | 67.5 | 37.9 |  | 46.6 | 25.3 |  |  |  |  |
| COC(=O)[C@]12OC[C@]34[C@H]([C@@H](O)[C@@H]1O)[C@@]1(C)CC(=O)C(O)=C(C)[C@@H]1C[C@H]3OC(=O)[C@H](OC(=O)C=C(C)C)[C@@H]24 [BRUSATOL] | 20 | 71.5 | 48.8 | 3.42 | 64.7 | 88.9 | 77.5 | Active | 34 | Dose-dependent effect |
| CC1=C[C@H](O)[C@@H](O)[C@]2(C)[C@H]3[C@@H](O)[C@H](O)[C@@]4(C)OC[C@@]35[C@@H](C[C@@H]12)OC(=O)[C@H](O)[C@]54O [BRUCEINE E] |  |  |  |  |  | 28.7 |  | Active |  |  |
| CC1=CC(=O)[C@@H](O)[C@]2(C)[C@H]3[C@@H](O)[C@H](O)[C@]4(C)OC[C@@]35[C@@H](C[C@@H]12)OC(=O)[C@H](O)[C@]54O [BRUCEINE D] | 21.4 | 66.7 | 29.1 | 5.29 | 47.9 | 78.6 | 72.2 | Active |  |  |
| COC(=O)[C@]12OC[C@]34[C@H]([C@@H](O)[C@@H]1O)[C@@]1(C)CC(=O)[C@H](O)[C@@H](C)[C@@H]1C[C@H]3OC(=O)[C@H](OC(=O)/C=C(\C)C(C)(C)OC(C)=O)[C@@H]24 [JAVANICOLIDE F] |  |  |  |  |  | 52.1 |  |  |  |  |
| COC(=O)[C@]12OC[C@]34[C@H]([C@@H](O)[C@@H]1O)[C@@]1(C)[C@H](O)[C@@H](O)C=C(C)[C@@H]1C[C@H]3OC(=O)[C@H](OC(C)=O)[C@@H]24 [YADANZIOSIDE D] | 21.4 | 59.2 | 38.5 | 5.66 | 48.4 | 70.8 |  | Active |  |  |
| COC(=O)[C@]12OC[C@]34[C@H]([C@@H](O)[C@@H]1O)[C@@]1(C)CC(=O)C(O[C@@H]5O[C@H](CO)[C@@H](O)[C@H](O)[C@H]5O)=C(C)[C@@H]1C[C@H]3OC(=O)[C@H](OC(C)=O)[C@@H]24 [YADANZIOSIDE I] | 26.1 | 67.9 | 35.4 | 4.22 | 54.9 | 81.5 |  | Active |  |  |
| COC(=O)[C@@]12OC[C@]34[C@H]([C@@H](O)[C@@H]1O)[C@@]1(C)CC(=O)C(O)=C(C)[C@@H]1C[C@H]3OC(=O)[C@H](OC(C)=O)[C@@H]24 [BRUCEINE B] | 20.5 | 81.5 | 40.6 | 3.47 | 65.2 | 88.9 | 86.3 | Active |  |  |
| COC(=O)[C@]12OC[C@]34[C@H]([C@@H](O)[C@@H]1O)[C@@]1(C)C=C(O[C@@H]5O[C@H](CO)[C@@H](O)[C@H](O)[C@H]5O)C(=O)[C@@H](C)[C@@H]1C[C@H]3OC(=O)[C@H](OC(=O)/C=C(\C)C(C)(C)OC(C)=O)[C@@H]24 [Yadanzioside G] |  |  |  |  |  | 33.7 |  | Active |  |  |
| COC(=O)[C@]12OC[C@]34[C@H]([C@@H](O)[C@@H]1O)[C@@]1(C)CC(=O)C(O[C@@H]5O[C@H](CO)[C@@H](O)[C@H](O)[C@H]5O)=C(C)[C@@H]1C[C@H]3OC(=O)[C@H](OC(=O)C=C(C)C)[C@@H]24 [Bruceoside-B] | 21.4 | 66.7 | 31.7 | 4.64 | 53.8 | 78.4 | 90.2 | Active |  |  |
| COC(=O)[C@]12OC[C@]34[C@H]([C@@H](O)[C@@H]1O)[C@@]1(C)C=C(O[C@@H]5O[C@H](CO)[C@@H](O)[C@H](O)[C@H]5O)C(=O)[C@@H](C)[C@@H]1C[C@H]3OC(=O)[C@H](OC(C)=O)[C@@H]24 [YADANZIOSIDE F] |  |  |  |  |  | 31.1 |  | Active |  |  |
